Results reported in ChEMBL document CHEMBL1124442, “Potential antitumor agents. 58. Synthesis and structure-activity relationships of substituted xanthenone-4-acetic acids active against the colon 38 tumor in vivo” (1989).
Activity calls are given as the source filed them.

Columns and labels:
[1] = Activity against colon adenocarcinoma C38 tumor in mice, after intraperitoneal administration at optimal dose; type: functional, Mus musculus
Summary of the method: (§1)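 Colon 38 fragments implanted subcutaneously and grown to 4–8 mm diameter. Single intraperitoneal dose of the sodium salt in 0.2 mL water, escalated at 1.5-fold intervals up to 750 mg/kg or the toxic limit, with at least three mice per dose. Optimal dose is the highest dose with no acute deaths within 24 h. Tumors excised at 24 h, fixed in formalin and stained with H&E. Sections scored against controls: + = 50–90% hemorrhagic necrosis, ++ = >90%.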

[2] = Inhibition of colon adenocarcinoma C38 tumor growth in mice, intraperitoneal administration; type: functional, Mus musculus; summary of the method: as §1
P388 [3] = assay: The average percentage increase in the lifespan of P388 leukemic mice, when compound was administered intraperitoneally; NA is Not Active.; type: functional, cell-based; details: Mus musculus
Summary of the method: (§2)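 10⁶ P388 leukemia cells injected intraperitoneally. Drug given intraperitoneally as the sodium salt in 0.2 mL water on days 1, 5 and 9; optimal dose is in mg/kg per day. ILS is the mean percent increase in lifespan over untreated tumor-bearing controls, with ≥20% considered significant. NA means no activity at any dose up to toxic levels.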

P388 [4] = assay: Inhibition of 10e6 P388 leukemic cells in mice, intraperitoneal administration; type: functional, Mus musculus; summary of the method: as §2
[5] = Ability of compound (220 mg/kg, q7dx2) to inhibit growth of Sc colon 38 tumor cells in mice; type: functional, Mus musculus
Summary of the method: (§3)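 Mice carrying palpable subcutaneous colon 38 tumors, randomized in groups of five. Drug given intraperitoneally in aqueous solution, either as a single dose or as two equal doses 7 days apart. Major and minor tumor axes measured twice weekly from the start of treatment. Volume taken as 0.52x²y. Growth delay in days is relative to untreated controls.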

P388 [6] = assay: The average percentage increase in the lifespan of P388 leukemic mice, when compound was administered intraperitoneally; NA means not active; type: functional, cell-based; details: Mus musculus; summary of the method: as §2
[7] = Activity against colon adenocarcinoma C38 tumor in mice, after intraperitoneal administration at optimal dose and value ranges from 50 -90 %; type: functional, Mus musculus; summary of the method: as §1
P388 [8] = assay: The average percentage increase in the lifespan of P388 leukemic mice, when compound was administered intraperitoneally; type: functional, Mus musculus
Summary of the method: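 Mice received 10⁶ P388 leukemia cells ip. Drug was given ip as the sodium salt in 0.2 mL water on days 1, 5 and 9, with doses in mg/kg/day up to toxic levels. ILS is the average percentage increase in lifespan over untreated tumor-bearing controls, and values of ≥20% were taken as significant.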

[9] = Ability of compound (100 mg/kg, single dose) to inhibit growth of Sc colon 38 tumor cells in mice; type: functional, Mus musculus; summary of the method: as §3
P388 [10] = assay: The average percentage increase in the lifespan of P388 leukemic mice, when compound was administered intraperitoneally; NA means not active.; type: functional, cell-based; details: Mus musculus; summary of the method: as §2
[11] = Ability of compound (45 mg/kg, q7dx2) to inhibit growth of Sc colon 38 tumor cells in mice; type: functional, Mus musculus; summary of the method: as §3
P388 [12] = assay: Optimal dose that inhibits growth of 10e6 P388 leukemic cells in mice, after intraperitoneal administration of the compound; type: functional, Mus musculus; summary of the method: as §2
P388 [13] = assay: The average percentage increase in the lifespan of P388 leukemic mice, when compound was administered intraperitoneally; NA is Not active; type: functional, cell-based; details: Mus musculus; summary of the method: as §2
[14] = Ability of compound (65 mg/kg, q4dx3) to inhibit growth of Sc colon 38 tumor cells in mice; type: functional, Mus musculus
Summary of the method: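 Subcutaneously implanted colon 38 fragments were grown to 4–8 mm diameter. Mice with palpable tumors were randomized in groups of five and dosed ip with drug in aqueous solution; q4d×3 means three equal doses 4 days apart. Major and minor tumor axes were measured twice weekly from the start of treatment. Volume was calculated as 0.52x²y, and growth delay in days was derived against untreated controls.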

[15] = Ability of compound (330 mg/kg, single dose) to inhibit growth of Sc colon 38 tumor cells in mice; type: functional, Mus musculus; summary of the method: as §3
[16] = Activity against colon adenocarcinoma C38 tumor in mice, after intraperitoneal administration at optimal dose.; type: functional, Mus musculus; summary of the method: as §1

O=C(O)Cc1cccc2oc3ccccc3c(=O)c12
Activity [1]: <50%
Optimal dose [2]: 500 mg/kg
ILS (P388 [3]): No activity
Optimal dose (P388 [4]): 500 mg/kg

O=C(O)Cc1cccc2c(=O)c3ccccc3oc12
Activity [1]: >90%
Optimal dose [2]: 220 mg/kg
Growth delay [5]: 11 days
ILS (P388 [6]): inactive
Optimal dose (P388 [4]): 150 mg/kg

COc1cccc2c(=O)c3cccc(CC(=O)O)c3oc12
Optimal dose [2]: 150 mg/kg
Activity [7]: 50%
Optimal dose (P388 [4]): 150 mg/kg
ILS (P388 [8]): 42%

COc1ccc2c(=O)c3cccc(CC(=O)O)c3oc2c1
Optimal dose [2]: 150 mg/kg
Activity [7]: 50%
Optimal dose (P388 [4]): 65 mg/kg
Growth delay [9]: 0 days
ILS (P388 [8]): 28%

O=C(O)Cc1cc(Cl)cc2c(=O)c3ccccc3oc12
Optimal dose [2]: 330 mg/kg
ILS (P388 [3]): No activity
Activity [7]: 50%
Optimal dose (P388 [4]): 150 mg/kg

O=C(O)Cc1cccc2c(=O)c3cccc(O)c3oc12
Activity [1]: <50%
Optimal dose [2]: 750 mg/kg
Optimal dose (P388 [4]): 150 mg/kg
ILS (P388 [10]): No activity

O=C(O)Cc1cccc2c(=O)c3c(Cl)cccc3oc12
Optimal dose [2]: 750 mg/kg
ILS (P388 [3]): No activity
Activity [7]: 50%
Optimal dose (P388 [4]): 330 mg/kg

COc1ccc2c(=O)c3ccccc3oc2c1CC(=O)O
Activity [1]: <50%
Optimal dose [2]: 220 mg/kg
ILS (P388 [3]): No activity
Optimal dose (P388 [4]): 220 mg/kg

Cc1cccc2c(=O)c3cccc(CC(=O)O)c3oc12
Activity [1]: >90%
Optimal dose [2]: 45 mg/kg
Growth delay [11]: 13 days
Optimal dose (P388 [4]): 30 mg/kg
ILS (P388 [8]): 27%

Cc1ccc(CC(=O)O)c2oc3ccccc3c(=O)c12
Optimal dose [2]: 150 mg/kg
ILS (P388 [3]): No activity
Activity [7]: 50%
Optimal dose (P388 [12]): 100 mg/kg

Cc1ccc2oc3c(CC(=O)O)cccc3c(=O)c2c1
Optimal dose [2]: 500 mg/kg
ILS (P388 [3]): No activity
Activity [7]: 50%
Optimal dose (P388 [4]): 500 mg/kg

Cc1cccc2oc3c(CC(=O)O)cccc3c(=O)c12
Activity [1]: <50%
Optimal dose [2]: 330 mg/kg
ILS (P388 [3]): No activity
Optimal dose (P388 [4]): 150 mg/kg

COc1cc(CC(=O)O)c2oc3ccccc3c(=O)c2c1
Optimal dose [2]: 750 mg/kg
ILS (P388 [3]): No activity
Activity [7]: 50%
Optimal dose (P388 [4]): 225 mg/kg

Cc1ccc2c(=O)c3cccc(CC(=O)O)c3oc2c1
Optimal dose [2]: 220 mg/kg
Activity [7]: 50%
Optimal dose (P388 [4]): 100 mg/kg
ILS (P388 [8]): 24%

O=C(O)Cc1cccc2c(=O)c3cc(O)ccc3oc12
Activity [1]: <50%
Optimal dose [2]: 750 mg/kg

O=C(O)Cc1cccc2c(=O)c3cccc([N+](=O)[O-])c3oc12
Optimal dose [2]: 220 mg/kg
ILS (P388 [13]): inactive
Optimal dose (P388 [4]): 150 mg/kg

COc1cccc2oc3c(CC(=O)O)cccc3c(=O)c12
Activity [1]: <50%
Optimal dose [2]: 750 mg/kg
ILS (P388 [3]): No activity
Optimal dose (P388 [4]): 330 mg/kg

O=C(O)Cc1c(O)ccc2c(=O)c3ccccc3oc12
Activity [1]: <50%
Optimal dose [2]: 500 mg/kg
ILS (P388 [3]): No activity
Optimal dose (P388 [4]): 500 mg/kg

O=C(O)Cc1cccc2c(=O)c3ccc(Cl)cc3oc12
Optimal dose [2]: 150 mg/kg
ILS (P388 [3]): No activity
Activity [7]: 50%
Optimal dose (P388 [4]): 65 mg/kg

O=C(O)Cc1ccc(O)c2c(=O)c3ccccc3oc12
Activity [1]: <50%
Optimal dose [2]: 750 mg/kg

O=C(O)Cc1cccc2c(=O)c3ccc(O)cc3oc12
Optimal dose [2]: 750 mg/kg
ILS (P388 [3]): No activity
Activity [7]: 50%
Optimal dose (P388 [4]): 225 mg/kg

O=c1[nH]cc(F)c(=O)[nH]1 [FLUOROURACIL]
Growth delay [14]: 12.5 days

O=C(O)Cc1cc(O)cc2c(=O)c3ccccc3oc12
Activity [1]: <50%
Optimal dose [2]: 750 mg/kg

O=C(O)Cc1cccc2c(=O)c3cccc(Cl)c3oc12
Activity [1]: >90%
Optimal dose [2]: 150 mg/kg
Optimal dose (P388 [4]): 65 mg/kg
Growth delay [9]: 5.2 days
ILS (P388 [8]): 34%

O=C(O)Cc1ccc(Cl)c2c(=O)c3ccccc3oc12
Activity [1]: >90%
Optimal dose [2]: 330 mg/kg
ILS (P388 [3]): No activity
Optimal dose (P388 [4]): 220 mg/kg

COc1ccc2oc3c(CC(=O)O)cccc3c(=O)c2c1
Optimal dose [2]: 500 mg/kg
ILS (P388 [3]): No activity
Activity [7]: 50%
Optimal dose (P388 [4]): 150 mg/kg

O=C(O)Cc1cccc2c(=O)c3cc(Cl)ccc3oc12
Optimal dose [2]: 500 mg/kg
ILS (P388 [3]): No activity
Activity [7]: 50%
Optimal dose (P388 [4]): 150 mg/kg

O=C(O)Cc1cccc2c(=O)cc(-c3ccccc3)oc12 [MITOFLAXONE]
Activity [1]: >90%
Optimal dose [2]: 330 mg/kg
ILS (P388 [3]): No activity
Optimal dose (P388 [4]): 150 mg/kg
Growth delay [15]: 17 days

O=C(O)Cc1cccc2c(=O)c3cc([N+](=O)[O-])ccc3oc12
Activity [1]: <50%
Optimal dose [2]: 500 mg/kg
ILS (P388 [13]): inactive
Optimal dose (P388 [4]): 225 mg/kg

Cc1ccc2c(=O)c3ccccc3oc2c1CC(=O)O
Optimal dose [2]: 150 mg/kg
Activity [7]: 50%
Optimal dose (P388 [4]): 100 mg/kg
ILS (P388 [8]): 26%

O=C(O)Cc1c(Cl)ccc2c(=O)c3ccccc3oc12
Optimal dose [2]: 500 mg/kg
Activity [16]: >90%
ILS (P388 [3]): No activity
Optimal dose (P388 [4]): 150 mg/kg

O=C(O)Cc1ccc2c(=O)c3ccccc3oc2c1
Activity [1]: <50%
Optimal dose [2]: 500 mg/kg
ILS (P388 [3]): No activity
Optimal dose (P388 [4]): 225 mg/kg

COc1ccc(CC(=O)O)c2oc3ccccc3c(=O)c12
Activity [1]: <50%
Optimal dose [2]: 500 mg/kg

Cc1cc(CC(=O)O)c2oc3ccccc3c(=O)c2c1
Optimal dose [2]: 500 mg/kg
ILS (P388 [3]): No activity
Activity [7]: 50%
Optimal dose (P388 [4]): 330 mg/kg
